Active and inactive are the calls of the source. The calls are words filed in the database; no cut-off is given here.
What was measured:
[1] = molecular target: Voltage-gated L-type calcium channel (Homo sapiens, UniProt Q13936+Q13698+Q01668+O60840); test: Inhibition of voltage-dependent L-type calcium channel in human SH-SY5Y cells assessed as reduction in KCl-stimulated calcium influx at 100 uM preincubated for 30 mins in presence of Mag-Fura-2/AM dye followed by KCl stimulation and measured over 35 secs by fluorescence assay; format: cell-based; details: 35 s
[2] = molecular target: Glutamate [NMDA] receptor (Homo sapiens) (UniProt Q05586+Q12879+Q13224+O15399+O60391+Q14957+Q8TCU5); test: Antagonist activity at NMDA receptor in human SH-SY5Y cells assessed as reduction in NMDA/glycine-stimulated calcium influx at 10 uM preincubated for 30 mins in presence of Mag-Fura-2/AM dye followed by NMDA/glycine stimulation and measured over 35 secs by fluorescence assay (reference value: 100%); format: cell-based
Procedure, shortened: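 SH-SY5Y cells loaded with ratiometric Ca indicator Mag-Fura-2/AM, incubated with compound at 10 µM for 30 min at 37 °C, then stimulated with concentrated NMDA/glycine solution; fluorescence change from cytosolic Ca rise read on plate reader. % NMDAr inhibition calculated relative to MK-801 (10 µM); DMSO vehicle. Mean of at least 9 independent experiments.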

[3] = molecular target: T1, Amine oxidase [flavin-containing] B (Homo sapiens, UniProt P27338); test: Inhibition of recombinant human MAO-B using kynuramine as substrate after 20 mins by fluorescence assay relative to control
T1 sequence (P27338 whole entry): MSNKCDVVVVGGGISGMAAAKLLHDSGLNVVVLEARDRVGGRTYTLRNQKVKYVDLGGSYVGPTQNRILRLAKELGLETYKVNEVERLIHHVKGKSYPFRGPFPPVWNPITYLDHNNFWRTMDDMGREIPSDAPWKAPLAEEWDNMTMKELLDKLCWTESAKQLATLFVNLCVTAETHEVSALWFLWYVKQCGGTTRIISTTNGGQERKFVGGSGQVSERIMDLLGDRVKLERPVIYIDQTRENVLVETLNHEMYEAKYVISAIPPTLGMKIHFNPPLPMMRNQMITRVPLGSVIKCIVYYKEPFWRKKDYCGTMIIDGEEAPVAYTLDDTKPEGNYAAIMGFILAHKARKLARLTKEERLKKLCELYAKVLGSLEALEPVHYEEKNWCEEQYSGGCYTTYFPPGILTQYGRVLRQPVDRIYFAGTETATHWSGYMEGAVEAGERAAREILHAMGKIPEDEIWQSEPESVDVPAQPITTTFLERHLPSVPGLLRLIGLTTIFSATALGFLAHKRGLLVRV
Procedure, shortened: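 Recombinant human MAO-B oxidises kynuramine. The product, 4-hydroxyquinoline, is read by fluorescence in the supernatant (excitation 310 nm, emission 400 nm).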

[4] = Cytotoxicity against human SH-SY5Y cells assessed as cell viability at 10 uM after 48 hrs by MTT assay (reference value: 100%); format: cell-based; details: read-out: Activity
Procedure, shortened: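 SH-SY5Y cells exposed to compound at 10, 50 or 100 µM for 48 h; viability by MTT, read spectrophotometrically. DMSO vehicle-treated cells set as 100% viability. Mean ± SEM, n = 3 with four fields per repeat; ANOVA.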

SH-SY5Y [5] = test: Neuroprotective activity in human SH-SY5Y cells assessed as reduction in MPP+ induced cytotoxicity by measuring cell viability at 1 uM preincubated for 2 hrs followed by MPP+ addition and measured after 48 hrs by MTT assay (reference value: 45%); format: functional
SH-SY5Y [6] = test: Neuroprotective activity in human SH-SY5Y cells assessed as reduction in MPP+ induced cytotoxicity at 5 to 10 uM preincubated for 2 hrs followed by MPP+ addition measured after 48 hrs by MTT assay; format: functional, cell-based
[7] = molecular target: T2, Amine oxidase [flavin-containing] A (Homo sapiens, UniProt P21397); test: Inhibition of recombinant human MAO-A using kynuramine as substrate after 20 mins by fluorescence assay
T2 sequence (P21397 whole entry): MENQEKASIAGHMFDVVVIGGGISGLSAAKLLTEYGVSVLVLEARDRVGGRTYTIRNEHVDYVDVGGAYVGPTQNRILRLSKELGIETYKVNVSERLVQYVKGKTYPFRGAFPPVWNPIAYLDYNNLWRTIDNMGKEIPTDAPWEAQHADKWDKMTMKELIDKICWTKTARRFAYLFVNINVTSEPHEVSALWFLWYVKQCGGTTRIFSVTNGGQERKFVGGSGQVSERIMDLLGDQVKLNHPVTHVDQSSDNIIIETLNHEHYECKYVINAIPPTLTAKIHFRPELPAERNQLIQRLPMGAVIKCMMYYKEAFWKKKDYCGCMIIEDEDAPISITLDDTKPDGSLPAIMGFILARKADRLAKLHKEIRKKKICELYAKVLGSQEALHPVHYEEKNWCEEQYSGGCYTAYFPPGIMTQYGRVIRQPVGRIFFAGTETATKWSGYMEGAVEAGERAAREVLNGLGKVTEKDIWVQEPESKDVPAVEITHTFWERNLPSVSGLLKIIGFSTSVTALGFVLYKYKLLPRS

[8] = molecular target: T1, Amine oxidase [flavin-containing] B; test: Inhibition of recombinant human MAO-B using kynuramine as substrate after 20 mins by fluorescence assay
[9] = molecular target: T2, Amine oxidase [flavin-containing] A; test: Irreversible inhibition of recombinant human MAO-A at 2 times IC50 preincubated up to 60 mins followed by kynuramine substrate addition and measured after 20 mins by fluorescence assay
Procedure, shortened: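 Recombinant human MAO-A is preincubated with inhibitor for 0, 15, 30 or 60 min, then the kynuramine reaction is started. Residual oxidation rate is read as 4-hydroxyquinoline fluorescence (RFU). Results are the mean of three independent experiments.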

[10] = molecular target: T1, Amine oxidase [flavin-containing] B; test: Reversible inhibition of recombinant human MAO-B at 2 times IC50 preincubated up to 60 mins followed by kynuramine substrate addition and measured after 20 mins by fluorescence assay

C#CCNC12OC3C4C5CC(C6C5C3C61)C42 (stereo unspecified)
inhibition (INH) [1]: Not Active | inhibition [2]: inactive

Nc1ccc(CNC23OC4C5C6CC(C7C6C4C72)C53)cc1 (stereo unspecified)
inhibition [2]: inactive

Nc1ccc(C/N=C2/C3C4CC5C6C4C2C6C2(OCCO2)C53)cc1 (stereo unspecified)
inhibition [2]: 63.1%

C#CCN1C2C3C4CC5C6C4C2C6C1(O)C53 (stereo unspecified)
inhibition (INH) [1]: Not Active | inhibition [2]: 4% | inhibition (INH) [3]: 6%

C#CCNCc1ccc(CNC23OC4C5C6CC(C7C6C4C72)C53)cc1 (stereo unspecified)
inhibition [2]: 31.4%

C#CCNCc1ccc(CN2C3C4C5CC6C7C5C3C7C2(O)C64)cc1 (stereo unspecified)
viability at 48 h, 10 µM [4]: 98% | Activity (SH-SY5Y [5]): 43% | Activity (SH-SY5Y [6]): Active | inhibition [2]: 0.6% | IC50 [7]: 56.2 µM | IC50 [8]: 3.8 µM | inhibition (INH) [9]: Active | inhibition (INH) [10]: Active

COCCOC(=O)C1=C(C)NC(C)=C(C(=O)OC(C)C)C1c1cccc([N+](=O)[O-])c1 (stereo unspecified)
inhibition [2]: inactive

ClCc1ccc(CNC23OC4C5C6CC(C7C6C4C72)C53)cc1 (stereo unspecified)
inhibition [2]: 26.1%

c1cc(C/N=C2\C3C4CC5C6C4C2C6C2(OCCO2)C53)ccc1C/N=C1/C2C3CC4C5C3C1C5C1(OCCO1)C42 (stereo unspecified)
inhibition [2]: 70.5%

NCc1ccc(CN2C3C4C5CC6C7C5C3C7C2(O)C64)cc1 (stereo unspecified)
viability at 48 h, 10 µM [4]: 107% | Activity (SH-SY5Y [5]): 46% | Activity (SH-SY5Y [6]): Active | inhibition [2]: 59% | IC50 [7]: > 100 µM | IC50 [8]: > 100 µM

C#CCNCc1ccc(C/N=C2/C3C4CC5C6C4C2C6C2(OCCO2)C53)cc1 (stereo unspecified)
inhibition [2]: 88.3%

NCc1ccc(C/N=C2/C3C4CC5C6C4C2C6C2(OCCO2)C53)cc1 (stereo unspecified)
inhibition [2]: 49.5%

C#CCNCc1ccc(CNC2C3C4CC5C6C4C2C6C2(OCCO2)C53)cc1 (stereo unspecified)
inhibition [2]: 63.9%

Nc1ccc(CN2C3C4C5CC6C7C5C3C7C2(O)C64)cc1 (stereo unspecified)
viability at 48 h, 10 µM [4]: 101% | Activity (SH-SY5Y [5]): 31% | Activity (SH-SY5Y [6]): Active | inhibition [2]: 11.9% | IC50 [7]: > 100 µM | IC50 [8]: > 100 µM

NCc1ccc(CNC2C3C4CC5C6C4C2C6C2(OCCO2)C53)cc1 (stereo unspecified)
inhibition [2]: inactive

c1ccc(CNC23OC4C5C6CC(C7C6C4C72)C53)cc1 (stereo unspecified)
viability at 48 h, 10 µM [4]: 86% | Activity (SH-SY5Y [5]): 66% | Activity (SH-SY5Y [6]): Active | inhibition [2]: 32.5% | IC50 [7]: > 100 µM | IC50 [8]: > 100 µM

— ChEMBL document CHEMBL4330068, “Design, synthesis and evaluation of pentacycloundecane and hexacycloundecane propargylamine derivatives as multifunctional neuroprotective agents” (Eur J Med Chem, 2019)
